Results on one molecule are retold here after ChEMBL document CHEMBL4354812, “N-Benzyl/Aryl Substituted Tryptanthrin as Dual Inhibitors of Indoleamine 2,3-Dioxygenase and Tryptophan 2,3-Dioxygenase” (J Med Chem, 2019).

pIC50, pKi: −log10 of the molar value. Active and inactive are the calls of the source. No cut-off for these calls is given here.

The target in experiment [1] is T1, Tryptophan 2,3-dioxygenase (Homo sapiens, UniProt P48775). Put plainly: Inhibition of human TDO transfected in HEK293 cells assessed as reduction in kynurenine production using L-tryptophan as substrate incubated for 12 hrs. The experiment is classed as cell-based. Summed up:
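U87 MG cells (hIDO2) or HEK293 cells (hTDO) were transiently transfected at 80% confluence, with empty vector as control. After 18 h, cells were seeded 2.5 × 10⁴/well in medium with 200 μM L-Trp. Compound serial dilutions were added after a further 6 h (IDO2) or 12 h (TDO). Reactions were stopped 24 h (IDO2) or 8 h (TDO) later with TCA, heated 65 °C 15 min, and Kyn read with DMAB at 492 nm. IC50 by nonlinear regression.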
Target sequence in this assay (P48775 whole entry): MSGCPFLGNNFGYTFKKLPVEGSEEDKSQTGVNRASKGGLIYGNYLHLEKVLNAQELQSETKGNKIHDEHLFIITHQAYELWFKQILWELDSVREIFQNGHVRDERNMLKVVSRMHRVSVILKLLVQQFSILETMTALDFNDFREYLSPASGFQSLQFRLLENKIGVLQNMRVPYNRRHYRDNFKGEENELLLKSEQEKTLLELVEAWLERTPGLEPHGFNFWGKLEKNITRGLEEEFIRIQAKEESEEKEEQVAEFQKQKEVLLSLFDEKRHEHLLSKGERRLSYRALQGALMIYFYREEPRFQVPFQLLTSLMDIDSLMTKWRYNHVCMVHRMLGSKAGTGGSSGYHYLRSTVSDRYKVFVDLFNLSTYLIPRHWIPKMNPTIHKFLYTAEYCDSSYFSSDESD

Experiment [2] concerns the target T1, Tryptophan 2,3-dioxygenase. Kind of experiment: Uncompetitive inhibition of recombinant human TDO expressed in Escherichia coli BL21 (DE3) assessed as assessed as inhibition constant using varying concentration of L-tryptophan as substrate by Dixon plot analysis. Summed up: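 Enzymatic assays of the kynurenine-forming reaction were run with varying L-Trp. Ki was derived by plotting [S]/V against inhibitor concentration [I], with inhibition type assigned from the graphical pattern.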
Target sequence in this assay (P48775 whole entry): as above

The target in experiment [3] is T1, Tryptophan 2,3-dioxygenase. Put plainly: Binding affinity to human TDO at 200 uM by STD NMR spectrometry analysis.
Target sequence in this assay (P48775 whole entry, looked up): as the sequence (P48775 whole entry) above
The species entered for experiment [4] is Homo sapiens. Put plainly: Inhibition of IDO1/TDO in IFNgamma-treated human HeLa cells assessed as T cell proliferation at 1 uM measured after 2 days in presence of IL-2, anti-CD3 and IFN-gamma by CFSE dye based flow cytometry analysis (reference value: 11.7 %). The arrangement: scale not given: the % may be the effect or the level left. Summed up: (§1)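 CFSE-labelled human PBMC lymphocytes (1 × 10⁶/well) were cocultured with HeLa cells (2 × 10⁵/well), a 5:1 ratio, in 150 U/mL IL-2, 100 ng/mL anti-CD3 and 60 ng/mL IFN-γ. Compound was tested at 40 nM, 200 nM, 500 nM or 1 μM. Proliferation was read by flow cytometry after 2 days, three independent experiments.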
On the technique in general: A flow cytometer gives signals particle by particle.

The species named for experiment [5] is Homo sapiens. Put plainly: Inhibition of IDO1/TDO in IFNgamma-treated human HeLa cells assessed as T cell proliferation at 200 nM measured after 2 days in presence of IL-2, anti-CD3 and IFN-gamma by CFSE dye based flow cytometry analysis (reference value: 11.7 %). The arrangement: scale not given: the % may be the effect or the level left. In short, it runs like this:
as §1

The species entered for experiment [6] is Homo sapiens. Put plainly: Inhibition of IDO1/TDO in IFNgamma-treated human HeLa cells assessed as T cell proliferation at 500 nM measured after 2 days in presence of IL-2, anti-CD3 and IFN-gamma by CFSE dye based flow cytometry analysis (reference value: 11.7 %). The arrangement: scale not given: the % may be the effect or the level left. In short, it runs like this:
as §1

Experiment [7] deals with Mus musculus. Kind of experiment: In vivo inhibition of IDO1/2/TDO in C57BL/6 mouse assessed as decrease in LPS-stimulated kynurenine pathway by measuring increase in serum tryptophan level at 60 mg/kg, ig pretreated for 24 hrs with Escherichia coli LPS followed by compound treatment measured at 12 hrs post-treatment by HPLC analysis. The experiment is classed as functional, organism-based. In short, it runs like this: (§2)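 C57BL/6 mice were given ip saline or E. coli LPS 5 mg/kg. 24 h later they received ig 60 mg/kg compound or 0.5% CMC-Na. Blood was taken at 1, 6, 12, 24 and 30 h after dosing. Serum Trp and Kyn were measured by HPLC and the Kyn/Trp ratio calculated. n = 3–5 mice/group.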

The subject of experiment [8] is Mus musculus. Kind of experiment: In vivo inhibition of IDO1/2/TDO in C57BL/6 mouse assessed as decrease in LPS-stimulated kynurenine pathway by measuring increase in serum tryptophan level at 60 mg/kg, ig pretreated for 24 hrs with Escherichia coli LPS followed by compound treatment measured at 24 hrs post-treatment by HPLC analysis. It is filed as functional, organism-based. In short, it runs like this: as §2

The test system of experiment [9] is Mus musculus. Kind of experiment: In vivo inhibition of IDO1/2/TDO in C57BL/6 mouse assessed as decrease in LPS-stimulated kynurenine pathway by measuring decrease in ratio of kynurenine to tryptophan level in serum at 60 mg/kg, ig pretreated for 24 hrs with Escherichia coli LPS followed by compound treatment measured at 24 hrs post-treatment by HPLC analysis. The experiment is classed as functional, organism-based. In short, it runs like this: as §2

Experiment [10] has as its system Rattus norvegicus. Put plainly: In vivo inhibition of IDO1/2/TDO in Sprague-Dawley rat assessed as increase in tryptophan level in lung at 30 mg/kg, ig administered as single dose by LC-MS analysis. The experiment is classed as functional, organism-based. In short, it runs like this: (§3)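 Naive SD rats received a single ig dose of 30 mg/kg in 0.5% CMC-Na, with vehicle as control. Lungs were dissected and Trp and Kyn quantified by LC–MS, with the Kyn/Trp ratio calculated. n = 3–4 rats/group.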

The subject of experiment [11] is Rattus norvegicus. Kind of experiment: In vivo inhibition of IDO1/2/TDO in Sprague-Dawley rat assessed as decrease in kynurenine level in lung at 30 mg/kg, ig administered as single dose by LC-MS analysis. It is filed as functional, organism-based. Summed up:
as §3

Experiment [12] has as its system Lewis lung carcinoma cell line. Put plainly: Antitumor activity against mouse LLC cells implanted in C57BL/6 mouse assessed as tumor regression at 45 mg/kg, po qd administered for 2 weeks and measured post-treatment. The experiment is classed as functional, organism-based. In short, it runs like this: (§4)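 Tumor cells (LLC, or H22 ascites cells after two intraperitoneal passages in Kunming mice) injected sc into the right forelimb at 2 × 10⁶ per mouse, in female 6–8-week C57BL/6 or Kunming mice. Oral dosing once daily began at 5 mm tumor diameter and continued 2 weeks. Vehicle was 0.5% CMC-Na. Volume was read by caliper every 2 days as long × short²/2. Tumors were weighed at sacrifice. n = 9–10/group.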

Experiment [13] has as its system H22. Kind of experiment: Antitumor activity against mouse H22 cells implanted in Kunming mouse assessed as reduction in tumor volume at 45 mg/kg, po qd administered for 2 weeks and measured at 2 days interval during compound dosing relative to control. More on the design: scale not given: the % may be the effect or the level left. The experiment is classed as functional. In short, it runs like this: as §4

The subject of experiment [14] is H22. Put plainly: Antitumor activity against mouse H22 cells implanted in Kunming mouse assessed as reduction in tumor weight at 45 mg/kg, po qd administered for 2 weeks and measured post-treatment relative to control. It is filed as functional. More on the design: scale not given: the % may be the effect or the level left. Summed up:
as §4

Experiment [15] concerns Mus musculus. Kind of experiment: In vivo blockade of kynurenine pathway in C57BL/6 mouse implanted with mouse LLC cells assessed as decrease in kynurenine level in tumor at 45 mg/kg, po qd for 2 weeks by LC-MS analysis. It is filed as functional, organism-based. In short, it runs like this: (§5)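 LLC tumor-bearing C57BL/6 mice received oral dosing once daily in 0.5% CMC-Na for 2 weeks. Tumors were dissected and Trp and Kyn measured by LC–MS on a C18 column with acetonitrile/0.1% formic acid gradient (5–80%), positive ion mode, m/z 205 (Trp) and 209 (Kyn), metronidazole internal standard. Kyn/Trp ratio calculated. n = 4–6/group.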

The test system of experiment [16] is Mus musculus. Put plainly: In vivo blockade of kynurenine pathway in C57BL/6 mouse implanted with mouse LLC cells assessed as increase in tryptophan level in tumor at 45 mg/kg, po qd for 2 weeks by LC-MS analysis. It is filed as functional, organism-based. Summed up: as §5
The test system of experiment [17] is Mus musculus. Put plainly: In vivo blockade of kynurenine pathway in Kunming mouse implanted with mouse H22 cells assessed as decrease in kynurenine level in serum at 45 mg/kg, po qd for 2 weeks by HPLC analysis. It is filed as functional, organism-based. Summed up:
(§6)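 H22 tumor-bearing Kunming mice received oral dosing once daily in 0.5% CMC-Na for 2 weeks. Serum Trp and Kyn were measured by HPLC on a C18 column with 15 mM sodium acetate (pH 3.6) containing 4% acetonitrile, UV detection at 280 and 360 nm. Kyn/Trp ratio calculated. n = 9–10/group.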

In experiment [18] the test system is Mus musculus. Put plainly: In vivo blockade of kynurenine pathway in Kunming mouse implanted with mouse H22 cells assessed as decrease in kynurenine/tryptophan ratio in serum at 45 mg/kg, po qd for 2 weeks by HPLC analysis. The experiment is classed as functional, organism-based. In short, it runs like this: as §6

Consider `CN1CCN(Cc2ccc3nc4n(c(=O)c3c2)-c2ccc(F)cc2C4=O)CC1`, for which the negative-log IC50 (pIC50) (as a rule, the IC50 on a negative log10 scale, so that one unit is a factor of ten) in [1] is 7.05. For the same molecule, the pKi (commonly the Ki on a negative log10 scale, so that one unit is a factor of ten) in experiment [2] is 6.51. The outcome (in experiment [3]; with Mus musculus [15]; with Mus musculus [17]; in the experiment on Mus musculus [18]) was Active. For the same molecule, the Activity in the experiment filed under Homo sapiens [4] turned out to be 52.8%; in the experiment listed under Homo sapiens [5], 39.8%; in the experiment filed under Homo sapiens [6] it was 51.4%; with H22 [13] it was 47.3%; in the experiment on H22 [14], 55.4%. In addition, the inhibition result in the experiment with Mus musculus [7], in the experiment with Mus musculus [8], in the experiment on Mus musculus [9], in the experiment with Rattus norvegicus [10] and in the experiment on Rattus norvegicus [11] was “Active” each time. In addition, the result (in [12]; in the experiment on Mus musculus [16]) was inactive.
